# Vif inh = HIV Vif inhibition; HEK293T cells, Vif self-association by quenched fluorescence, imaging, 24 h; inhibition, % at 7.49 µM; 340,000 tested, 0.35% active; in the data active = inhibition above about 50%, passing the limit was not always enough
# PglD DTNB = PglD (C. jejuni) enzyme inhibition. purified PglD enzyme, DTNB colorimetric CoA detection. inhibition, % at 12.5 µM. 360,000 tested, 0.098% active; in the data active = inhibition above about 16%, passing the limit was not always enough
# Cneo AK release = Cryptococcus neoformans lysis via adenylate kinase release. lysis activity, % at 15 µM. C. neoformans lysis, adenylate kinase release luminescence, 4 h; normalised: neutral wells 0, clomiphene wells 100. 360,000 tested, 0.2% active. AID 651654;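 active = mean lysis activity across replicates of at least 80%, whatever share of replicates individually reach that level; inactive = mean lysis activity below 80%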
#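 Assay system: C. neoformans cells. Amount: yeast cell density of 5 × 10^6 cells/mL. Technique: AK luminescence. Buffer or medium: YPD. Times: static 4 h at 37 °C with compound, 1 h detection. Dosing: single-point compound dose. Read-out: lysis from increased AK signal.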
# rRNA inh HTS = inhibits bacterial ribosomal RNA function over humanized ribosomes. E. coli WT GFP vs humanized-ribosome RFP mutants, fluorescence, 24 h; active compounds read low; DMSO median 0, no signal -100. 350,000 tested, 1.6% active. GFP signal change (wild-type ribosome), % (no concentration beside the values);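 active = significant combined selectivity score with lowered wild-type GFP, culture density cut under 30%, mutant RFP and density less affected; inactive = any of these conditions unmet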
# FGF22 binding = shifts melting point of recombinant human FGF22; Q9HCT0; 340,000 tested, 1.5% active; activity (Tm shift, normalised), % at 9.99 µM; recombinant FGF22 thermal shift, SYPRO orange fluorescence; percent of sucrose octasulfate shift, DMSO zero;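 active = mean Tm shift, scaled 0 neutral to 100 positive control, at about 1.3% or above, every replicate too, limit read from the data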
# Target sequence (Q9HCT0 whole entry, looked up): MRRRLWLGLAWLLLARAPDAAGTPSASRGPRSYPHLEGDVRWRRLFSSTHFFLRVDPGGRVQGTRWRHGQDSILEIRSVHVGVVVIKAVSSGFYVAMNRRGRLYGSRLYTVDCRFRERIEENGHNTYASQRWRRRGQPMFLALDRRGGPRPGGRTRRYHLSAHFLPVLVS
# PGC1a acetyl inh = lowers PGC1a acetylation signal in U2OS cells. AlphaScreen anti-acetyl-lysine; with virally co-expressed GCN5 acetyltransferase. inhibition, % at 15.6 µM. 350,000 tested, 0.17% active;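 active = every replicate shows inhibition of at least 40%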;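 note: 0% = neutral control wells and 100% = positive control wells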
# An asterisk follows results filed as active; i = inactive; . = no result given; ! = not confirmed by another sample. In the library only some 2.9% were active in any assay of this set; here they are far more common.
SMILES,Vif inh,PglD DTNB,Cneo AK release,rRNA inh HTS,FGF22 binding,PGC1a acetyl inh
Cc1ccccc1NC(=O)CC1c2ccccc2CC(C)(C)N1C (configuration not stated),3,.,.,7,0,83*
CCCc1cn(CC[C@H]2CC[C@@H](NC(=O)Nc3ccc4c(c3)OCO4)[C@H](CO)O2)nn1,.,-1,3,3,0,-9
O=C(NCC[C@H]1CC[C@H](NC(=O)c2cnccn2)[C@H](CO)O1)Nc1ccc(Cl)cc1,.,3,-5,-57,0,10
O=[N+]([O-])c1ccc(C[n+]2cc(-c3ccc(Cl)c(Cl)c3)n3c2CCCCC3)cc1,9,.,.,-49*,0,.
Cc1ccc(NC(=S)N=Nc2c(O)[nH]c3ccccc23)cc1,-5,.,.,5,0,.
CC1=CC(C)C2(CO)COC(c3ccc(O)cc3)C1C2C (configuration not stated),11,.,.,-27,43*,-9
COCC(=O)N1[C@H](C#N)[C@@H](c2ccccc2-c2cccc(C)c2)[C@@H]1CO,.,.,.,4,0,-1
CCc1ccc(/C=N/NC(=O)c2nnn(-c3nonc3N)c2C(C)C)cc1,-8,-5,1,1,0,-2
CN(C(=O)c1cccc(NC(=O)Cc2ccc(NC(=O)C3CCCN(C(=O)C4CCCC4)C3)cc2)c1)C1CCCCC1 (configuration not stated),-19,1,1,2,0,2
Cc1cc(=O)oc2cc(NS(=O)(=O)c3ccccc3)ccc12,1,6,2,-4,0,1
Nc1c(C(=O)NCc2ccco2)nnn1Cc1ccccc1,-15,-5,0,.,.,0
Cc1ccc(C(=O)N/C(=C\c2sccc2C)C(=O)NCc2ccco2)cc1,51*,-7,9,.,.,.
COc1cc(SC)ccc1C(=O)Nc1nccs1,-18,2,-15,-25*,0,-7
CC(C)NC(=O)Nc1ccc2c(c1)C(=O)N([C@H](C)CO)C[C@H](C)[C@@H](CN(C)C(=O)Nc1cccc3ccccc13)O2,.,-3,-9,-1,0,3
CCCNS(=O)(=O)c1ccc(CCC(=O)NCCc2ccc(OC)c(OC)c2)cc1,-4,.,.,-7,44*,1
O=C(CCC(F)(F)F)N1CCCC(N2CCN(c3cccc(Cl)c3)CC2)C1 (configuration not stated),-4,-2,0,-23*,0,.
Cc1cc(NC(=O)c2ccccc2)c(Cl)cc1N,116*,1,0,6,0,.
COc1ccc(C(=O)NC(=S)NC(C)c2ccccc2)cc1 (configuration not stated),0,1,4,-32*,0,-1
COc1ccc(C(=O)CSc2n[nH]c(=O)[nH]c2=O)cc1,5,.,.,1,43*,4
O=C(C[C@H]1C=C[C@@H](NC(=O)Nc2ccccc2)[C@@H](CO)O1)NCc1cccc(F)c1,.,.,.,0,.,4
CCCCCC(=O)NC(=S)Nc1cccc(C(C)=O)c1,-3,2,15,-13,44*,-2
O=C(C[C@H]1CC[C@H]2[C@@H](COC[C@H](O)CN2C(=O)Nc2cc(Cl)cc(Cl)c2)O1)N1CCOCC1,.,-1,-2,i,0,-11
Cc1ccc2c(c1)C=CC(C#N)N2C(=O)c1ccccc1 (configuration not stated),-1,.,.,-15,0,.
CC(C)CNC(=O)c1nn(Cc2ccccc2)c(=O)c2ccccc12,10,-3,-1,2,0,.
O=C(COC(=O)c1cc(S(=O)(=O)N2CCOCC2)ccc1F)c1ccc[nH]1,53*,7,5,.,.,-3
SMILES,Vif inh,PglD DTNB,Cneo AK release,rRNA inh HTS,FGF22 binding,PGC1a acetyl inh
COc1ccc(-n2c(CCC(=O)O)ccc2-c2ccccc2)cc1,8,-3,1,-25*,1,.
Cc1nnc(SC(C)C(=O)Nc2ncc(Cl)cc2Cl)n1Cc1ccccc1 (configuration not stated),4,.,.,.,.,23
CO[C@@H]1CN(C)C(=O)c2cc(NC(=O)c3cc(C)on3)ccc2OC[C@@H](C)N(C(=O)C2CC2)C[C@H]1C,.,4,-4,1,0,-7
CN1CCN(C(=O)C[C@H]2CC[C@H]3[C@@H](COC[C@@H](O)CN3Cc3cccc(F)c3)O2)CC1,.,-37,-2,2,43*!,1
O=C(CCC1CCCN(C(=O)c2cccs2)C1)N1CCN(c2ccccn2)CC1 (configuration not stated),-1,.,.,-2,0,11
COc1ccc(Cl)cc1NC(=O)CN(C)C(=O)c1sccc1-c1ccccc1,-13,-3,-2,-33*,0,1
Cc1nn(-c2ccccc2)c(Cl)c1/C=N/NC(=O)OC(C)(C)C,-9,-1,0,-20*,0,3
COCC(=O)Nc1ccc2c(c1)OC[C@H](C)N(Cc1ccccc1OC)C[C@H](C)[C@H](OC)CN(C)C2=O,.,1,-1,1,-1,-4
CN1c2ccc(-c3ccccc3)cc2[C@H]2[C@H](CCN2S(=O)(=O)c2ccccc2F)[C@@H]1CO,.,-1,-12,0,0,-14
CN(C)C(=O)c1cccc(-c2ccc3c(c2)[C@@H]2[C@@H](CCN2C(=O)C2CCOCC2)[C@H](CO)N3)c1,.,-4,10,0,0,-6
C[C@@H]1CN([C@@H](C)CO)C(=O)c2cc(NC(=O)CCC(F)(F)F)ccc2O[C@@H](C)CCCCO[C@H]1CN(C)S(=O)(=O)c1ccccc1,.,2,51,-1,0,10
O=C(C[C@H]1CC[C@@H](NC(=O)C2CCC2)[C@@H](CO)O1)Nc1nccs1,.,0,19,2,0,-2
Cc1ccc(-n2c(C)nnc2SCC(=O)NNC(=O)c2ccco2)cc1,8,.,.,11,44*,.
CCN(c1ccccc1)S(=O)(=O)c1ccc(Cl)c(NC(=O)CSc2nnc(C)s2)c1,-1,.,.,-32*,0,.
C/C(=N/NC(=O)c1ccncc1)C1=C(O)CC(C)(C)CC1=O,-3,.,.,15,44*,.
O=C(C1CC1)N1CCN(c2ccc([N+](=O)[O-])cc2-n2cccc2)CC1,-4,.,.,-30*,0,-15
CCc1nc(N=C(N)N)nc2ccccc12,.,.,.,-1,43*,.
CNC[C@@H]1OCCCC[C@H](C)Oc2ccc(NC(=O)c3ccccc3)cc2C(=O)N([C@@H](C)CO)C[C@H]1C,.,-3,56,6,0,33

# High-throughput results (PubChem)
